This is an account of results in ChEMBL document CHEMBL3994673, “Design and Synthesis of Potent and Selective PIM Kinase Inhibitors by Targeting Unique Structure of ATP-Binding Pocket” (ACS Med Chem Lett, 2017).

Values after ≈ are worked out from the molar mass of the structure shown.

In data set [1] the target is hERG (KCNH2) (Homo sapiens, UniProt Q12809). In words: Inhibition of human ERG expressed in CHO cells at 10 uM by patch clamp method relative to control. It is filed as cell-based. Conditions: CHO cells expressing human ERG. In a few lines:
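hERG block measured by patch clamp with compound at 10 μM; performed by a contract lab (Cerep).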

The nature of data set [2]: Stability in mouse liver microsomes assessed as parent compound remaining at 1 uM after 1 hr. Conditions: read-out: Stability. It is filed as ADME, microsome. Summed up:
(§1)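 Compound at 1 μM incubated with liver microsomes (0.3 mg/mL protein) at 37 °C for 1 h; value is percent of parent remaining. Performed by a contract lab (Cerep).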

The target in data set [3] is Platelet-derived growth factor receptor alpha (Homo sapiens) (UniProt P16234). The data set can be described thus: Inhibition of recombinant human N-terminal GST-tagged PDGFRalpha cytoplasmic domain (550 to 1089 end residues) expressed in baculovirus infected sf21 cells at 200 nM using CSKtide as substrate by electrophoretic mobility shift assay relative to control. Summed up:
(§2)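 Single-point screen of a 52-kinase panel with compound at 200 nM, read as % inhibition of each kinase; run by a contract lab (Carna Biosciences).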
On the technique in general: In EMSA bound probe runs differently from free probe, usually more slowly.

Data set [4] can be described thus: Permeability in human Caco2 cells at 10 uM. It is filed as ADME, cell-based. Particulars: Caco-2, read-out: permeability. Summed up:
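Caco-2 monolayer permeability measured with compound at 10 μM, reported in units of 10–6 cm/s; performed by a contract lab (Cerep).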

Data set [5] has as its target T1, Serine/threonine-protein kinase pim-3 (Homo sapiens, UniProt Q86V86). In words: Inhibition of full length recombinant human N-terminal GST-tagged PIM3 (1 to 326 end residues) expressed in baculovirus infected sf21 cells at 200 nM using S6K2 peptide as substrate by electrophoretic mobility shift assay relative to control. In a few lines:
as §2

The nature of data set [6]: Aqueous solubility of the compound in pH 7.4 PBS by HPLC-UV method. It is filed as physicochemical. Summed up:
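Tested in PBS pH 7.4 with a final DMSO concentration of 2%; performed by a contract lab (Cerep).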

Data set [7] addresses T1, Serine/threonine-protein kinase pim-3. In words: Inhibition of full length recombinant human N-terminal GST-tagged PIM3 (1 to 326 end residues) expressed in baculovirus infected sf21 cells using S6K2 peptide as substrate by electrophoretic mobility shift assay.
For data set [8], the target named is T2, Serine/threonine-protein kinase pim-2 (Homo sapiens, UniProt Q9P1W9). The data set can be described thus: Inhibition of full length recombinant human N-terminal GST-tagged PIM2 (1 to 311 residues) expressed in baculovirus infected sf21 cells using S6K2 peptide as substrate by electrophoretic mobility shift assay.
Data set [9] is described as follows: Stability in human liver microsomes assessed as parent compound remaining at 1 uM after 1 hr. It is filed as ADME, microsome. Particulars: read-out: Stability. In a few lines: as §1
For orientation: Liver microsomes are vesicles of endoplasmic reticulum, rich in cytochrome P450 enzymes.

For data set [10], the target named is T3, Serine/threonine-protein kinase pim-1 (Homo sapiens, UniProt P11309). The data set can be described thus: Inhibition of full length recombinant human N-terminal His-tagged PIM1 (1 to 313 end residues) expressed in baculovirus infected sf21 cells using S6K2 peptide as substrate by electrophoretic mobility shift assay.
The target of data set [11] is Death-associated protein kinase 1 (Homo sapiens) (UniProt P53355). In words: Inhibition of recombinant human N-terminal GST-tagged DAPK1 catalytic domain (1 to 289 residues) expressed in baculovirus infected sf21 cells at 200 nM using DAPK1tide as substrate by electrophoretic mobility shift assay relative to control. In a few lines: as §2
In data set [12] the target is T4, Serine/threonine-protein kinase D2 (Homo sapiens) (UniProt Q9BZL6).
T4 sequence (whole entry): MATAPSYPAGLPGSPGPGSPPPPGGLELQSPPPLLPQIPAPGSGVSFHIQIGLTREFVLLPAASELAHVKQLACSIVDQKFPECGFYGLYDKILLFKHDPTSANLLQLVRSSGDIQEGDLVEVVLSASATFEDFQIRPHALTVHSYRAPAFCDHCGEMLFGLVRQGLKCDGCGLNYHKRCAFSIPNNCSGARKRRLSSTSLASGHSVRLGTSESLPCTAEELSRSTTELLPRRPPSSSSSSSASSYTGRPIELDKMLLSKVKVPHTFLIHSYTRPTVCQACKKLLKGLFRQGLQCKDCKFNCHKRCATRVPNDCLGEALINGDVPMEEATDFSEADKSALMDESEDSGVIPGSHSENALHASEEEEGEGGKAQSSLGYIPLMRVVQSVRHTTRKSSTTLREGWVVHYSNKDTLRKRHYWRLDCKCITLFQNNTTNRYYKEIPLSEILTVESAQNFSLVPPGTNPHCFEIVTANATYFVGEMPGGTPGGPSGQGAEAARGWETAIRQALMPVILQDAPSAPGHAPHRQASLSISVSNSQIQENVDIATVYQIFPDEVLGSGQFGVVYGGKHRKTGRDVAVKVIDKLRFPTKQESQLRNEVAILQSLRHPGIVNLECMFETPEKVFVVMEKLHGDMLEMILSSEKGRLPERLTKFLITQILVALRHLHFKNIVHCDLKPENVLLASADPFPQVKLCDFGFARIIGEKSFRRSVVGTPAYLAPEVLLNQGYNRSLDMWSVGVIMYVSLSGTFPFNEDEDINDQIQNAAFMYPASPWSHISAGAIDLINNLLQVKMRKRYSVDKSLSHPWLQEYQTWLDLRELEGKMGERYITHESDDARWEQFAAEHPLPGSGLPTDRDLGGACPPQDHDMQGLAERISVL
The data set can be described thus: Inhibition of full length recombinant human N-terminal GST-tagged PKD2 (1 to 878 end residues) expressed in baculovirus infected sf21 cells at 200 nM using GS peptide as substrate by electrophoretic mobility shift assay relative to control. Summed up: as §2

Data set [13] addresses T3, Serine/threonine-protein kinase pim-1. In words: Inhibition of PIM1 (unknown origin) using 5-FAM-RSRHSSYPAGT-CONH2 as substrate after 2 hrs by electrophoretic mobility shift assay.
Data set [14] has the same target. In words: Inhibition of full length recombinant human N-terminal His-tagged PIM1 (1 to 313 end residues) expressed in baculovirus infected sf21 cells at 200 nM using S6K2 peptide as substrate by electrophoretic mobility shift assay relative to control. In a few lines:
as §2

Data set [15] has as its target T2, Serine/threonine-protein kinase pim-2. In words: Inhibition of full length recombinant human N-terminal GST-tagged PIM2 (1 to 311 residues) expressed in baculovirus infected sf21 cells at 200 nM using S6K2 peptide as substrate by electrophoretic mobility shift assay relative to control. Summed up: as §2
Data set [16] is described as follows: Growth inhibition of human MOLM16 cells after 72 hrs by CCK8 assay. It is filed as functional, cell-based. Conditions: MOLM16, 72 h. On the technique in general: Tetrazolium dyes change colour on reduction, which living cells bring about.
The test system of data set [17] is WI-38. The data set can be described thus: Growth inhibition of human WI38 cells after 48 hrs by CCK8 assay. It is filed as cell-based. Particulars: WI-38, 48 h. In a few lines:
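Cells incubated with compound for 48 h for growth inhibition.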

Data set [18] has as its target Rho-associated protein kinase 1 (Homo sapiens) (UniProt Q13464). The data set can be described thus: Inhibition of recombinant human N-terminal GST-tagged ROCK1 catalytic domain (1 to 477 residues) expressed in baculovirus infected sf21 cells at 200 nM using LIMKtide as substrate by electrophoretic mobility shift assay relative to control. In a few lines:
as §2

Data set [19] deals with Protein kinase C alpha type (Homo sapiens) (UniProt P17252). In words: Inhibition of full length recombinant human N-terminal GST-tagged PKCalpha (1 to 672 residues) expressed in baculovirus infected sf21 cells at 200 nM using PKC peptide as substrate by electrophoretic mobility shift assay relative to control. In a few lines: as §2

For the compound `COc1ccc2c(c1CN1CCNCC1)O/C(=C\c1c[nH]c3nc(Cl)ccc13)C2=O`, the inhibition at 10 µM in data set [1] is 22%. The values for the remaining at 1 h, 1 µM in data set [2] and in data set [9] were 58% and 82%, respectively. Besides, the inhibition in data set [3] was 61%; in data set [5] it was over 99%; in data set [11], 80%; in data set [12] it was 62%; in [14], 99%; in [15] it was 41%. Further, the Papp at 10 µM in data set [4] is 0.31 ×10⁻⁶ cm/s. In data set [6], this compound yielded a solubility of 21 µM (≈ 8.92 µg/mL). Besides, the IC50 in data set [7] is 0.4 nM; in [8], 140 nM; in [10], 0.49 nM; in [13] it was 0.41 nM.

As for `CN1CCC(CNc2ccc3ncc(-c4cccc(OC(F)(F)F)c4)n3n2)CC1` [SGI-1776], the half-inhibitory concentration (IC50) is 600 nM in data set [16] and 1700 nM in data set [17].

Consider `COc1ccc2c(c1CN1CCNCC1)O/C(=C\c1n[nH]c3ccccc13)C2=O`, for which the figures for the remaining at 1 h, 1 µM in [2] and in data set [9] were 83% and 68%, respectively. Further, in [4], the Papp at 10 µM was 0.89 ×10⁻⁶ cm/s.

For `CCCc1ccc2c(/C=C3\Oc4c(ccc(OC)c4CN4CCNCC4)C3=O)c[nH]c2n1`, the IC50 in [13] came out at 4.5 nM.

For the compound `O=C1/C(=C/c2c[nH]c3nc(F)ccc23)Oc2c1ccc(O)c2CN1CCNCC1`, in [13], the IC50 worked out at 1.8 nM.

On to `CCc1ccc2c(/C=C3\Oc4c(ccc(OC)c4CN4CCNCC4)C3=O)c[nH]c2n1`, for which the inhibition in [18] stood at 50%; in data set [19], 10%; in data set [11], 77%; in [12] it was 90%; in data set [15], 23%. For the same compound, the IC50 came out at 290 nM in data set [8] and 1.1 nM in [13].

With `CCCCc1ccc2c(/C=C3\Oc4c(ccc(OC)c4CN4CCNCC4)C3=O)c[nH]c2n1`, the IC50 in [13] was 2.1 nM.

As to `COc1ccc2c(c1CN1CCNCC1)O/C(=C\c1c[nH]c3ncccc13)C2=O`, in data set [1], the inhibition at 10 µM worked out at 19%. In addition, the remaining at 1 h, 1 µM worked out at 72% in [2] and 90% in [9]. The Papp at 10 µM in data set [4] was found to be 2.1 ×10⁻⁶ cm/s. Further, the inhibition is over 75% in [18], over 75% in [19], over 50% in [5] and over 50% in data set [14]. In [6], this compound gave a solubility of at least 200 µM. Moreover, the IC50 in data set [8] is 390 nM; in data set [13] it was 0.84 nM.

As to `N[C@@H]1CCCN(c2c(/C=C3\SC(=O)NC3=O)cccc2-c2ccccc2)C1`, the figures for the IC50 in data set [16] and in data set [17] were 12 nM and over 10000 nM, respectively.

Turning to `COc1ccc2c(c1CN1CCNCC1)O/C(=C\c1c[nH]c3nc(-c4ccccc4)ccc13)C2=O`, in data set [13], the half-maximal inhibitory concentration (IC50) came out at 16 nM.

In the case of `COc1ccc2c(c1CN1CCNCC1)O/C(=C\c1c[nH]c3nc(C)ccc13)C2=O`, in data set [1], 10 µM produced 14% inhibition. Also, the remaining at 1 h, 1 µM was 69% in data set [2] and 74% in data set [9]. Also, the Papp at 10 µM in data set [4] is 0.13 ×10⁻⁶ cm/s. The inhibition came to 50% in [18], 10% in data set [19], 91% in data set [11] and 25% in data set [15]. Besides, in data set [6], the solubility was determined as 130 µM (≈ 52.6 µg/mL). Further, the IC50 is 300 nM in [8] and 0.64 nM in data set [13].

Take `CCc1ccc2c(/C=C3\Oc4c(ccc(O)c4CN4CCNCC4)C3=O)c[nH]c2n1`: in data set [13], the IC50 was found to be 16 nM.

Take `O=C1/C(=C/c2c[nH]c3nc(Cl)ccc23)Oc2c1ccc(O)c2CN1CCNCC1`: in [1], the inhibition at 10 µM is 30%. Further, the remaining at 1 h, 1 µM in [2] turned out to be 63%; in [9], 82%. In addition, the inhibition in data set [3] was 63%; in data set [5], over 99%; in [11], 57%; in [12], 30%; in data set [14], 99%; in data set [15] it was 58%. Besides, the Papp at 10 µM in [4] turned out to be 1.7 ×10⁻⁶ cm/s. In addition, the 50% inhibitory concentration (IC50) in data set [16] is 200 nM; in [7], 0.88 nM; in [17], over 10000 nM; in data set [8], 140 nM; in [10], 1.3 nM; in data set [13], 1.4 nM. The compound further returned a solubility in data set [6] of 130 µM (≈ 53.4 µg/mL).

Turning to `COc1ccc2c(c1CN1CCNCC1)O/C(=C\c1c[nH]c3nc(F)ccc13)C2=O`, the inhibition in data set [3] worked out at 79%; in data set [18], 94%; in data set [11] it was 97%; in data set [12], 59%. In addition, the half-inhibitory concentration (IC50) in data set [13] was determined as 0.28 nM.

As for `O=C1/C(=C/c2c[nH]c3ncccc23)Oc2c1ccc(O)c2CN1CCNCC1`, the half-maximal inhibitory concentration (IC50) in data set [8] came out at 420 nM; in data set [13] it was 2 nM.

As for `Cc1ccc2c(/C=C3\Oc4c(ccc(O)c4CN4CCNCC4)C3=O)c[nH]c2n1`, the figures for the half-maximal inhibitory concentration (IC50) in data set [8] and in [13] were 510 nM and 3.8 nM, respectively.

What is called inhibition is the drop in the measured response relative to a control, in per cent. The solubility is the concentration that dissolves in the medium under given conditions. Higher therefore signals much dissolved substance. One may read the IC50 as the concentration at which inhibition is half-maximal.
